Measurements from ChEMBL document CHEMBL2346644, “Anti-HBV active constituents from Piper longum” (Bioorg Med Chem Lett, 2013).

Columns and labels:
[1] = Cytotoxicity against human HepG2(2.2.15) cells; assay type: cell-based
Summary of the method: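 The CC50, the concentration causing 50% cytotoxicity, was determined in Hep G2.2.15 cells. Values are the mean of two independent experiments.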

Hepatitis B virus [2] = assay: Antiviral activity against Hepatitis B virus-infected human HepG2(2.2.15) cells assessed as inhibition of HBsAg secretion; assay type: functional, organism-based
Summary of the method: (§1)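 Secretion of HBsAg and HBeAg by the HBV-producing Hep G2.2.15 line was measured after compound treatment. IC50 is the concentration giving 50% inhibition of antigen secretion. Lamivudine (3TC) served as the positive control. Values are the mean of two independent experiments.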

Hepatitis B virus [3] = assay: Antiviral activity against Hepatitis B virus-infected human HepG2(2.2.15) cells assessed as inhibition of HBeAg secretion; assay type: functional, organism-based; summary of the method: as §1
[4] = Selectivity index, ratio of CC50 for human HepG2(2.2.15) cells to IC50 for Hepatitis B virus-infected human HepG2(2.2.15) cells assessed as inhibition of HBsAg secretion; assay type: functional
Summary of the method: (§2)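 SI was calculated as CC50/IC50 from Hep G2.2.15 cytotoxicity and from inhibition of HBeAg or HBsAg secretion. The underlying values are means of two independent experiments.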

[5] = Selectivity index, ratio of CC50 for human HepG2(2.2.15) cells to IC50 for Hepatitis B virus-infected human HepG2(2.2.15) cells assessed as inhibition of HBeAg secretion; assay type: functional; summary of the method: as §2

For COc1cc(CC/C=C/C(=O)N2CCCCC2)ccc1O, the CC50 [1] was > 2700 µM, the IC50 (Hepatitis B virus [2]) was 2700 µM and the IC50 (Hepatitis B virus [3]) was > 2700 µM.
Compound CCCCCCCCCCCCCCC/C=C/C=C/C(=O)NCC(C)C has a CC50 [1] of 1580 µM, an IC50 (Hepatitis B virus [2]) of 580 µM and an IC50 (Hepatitis B virus [3]) of 1070 µM. For the same compound, the “Ratio CC50/IC50” value [4] was 2.7 and the “Ratio CC50/IC50” value [5] was 1.5.
In the case of O=C1NCC[C@H](O)[C@H]1O, the CC50 [1] is reported as > 1220 µM, the IC50 (Hepatitis B virus [2]) is reported as > 1220 µM and the IC50 (Hepatitis B virus [3]) is reported as > 1220 µM.
With O=C(/C=C/CCCC[C@H](O)[C@H](O)c1ccc2c(c1)OCO2)N1CCCCC1 (relative stereo) the CC50 [1] was 320 µM, the IC50 (Hepatitis B virus [2]) was 130 µM and the IC50 (Hepatitis B virus [3]) was 160 µM. The “Ratio CC50/IC50” value [4] was 2.5 and the “Ratio CC50/IC50” value [5] was 2.
O=C(/C=C/CCCC[C@@H](O)[C@H](O)c1ccc2c(c1)OCO2)N1CCCCC1 (relative stereo) showed a CC50 [1] of 210 µM, an IC50 (Hepatitis B virus [2]) of 110 µM and an IC50 (Hepatitis B virus [3]) of 110 µM. For the same compound, the “Ratio CC50/IC50” value [4] was 1.9 and the “Ratio CC50/IC50” value [5] was 1.9.
In the case of O=C1C=CCCN1 [5,6-DIHYDRO-2(1H)-PYRIDINONE], the CC50 [1] is reported as 9900 µM, the IC50 (Hepatitis B virus [2]) is reported as > 14000 µM and the IC50 (Hepatitis B virus [3]) is reported as > 14000 µM.
For CC(C)CNC(=O)/C=C/C=C/CCCCCC/C=C/c1ccc2c(c1)OCO2 [GUINEENSINE], the CC50 [1] was 150 µM, the IC50 (Hepatitis B virus [2]) was < 50 µM and the IC50 (Hepatitis B virus [3]) was < 50 µM. For the same compound, the “Ratio CC50/IC50” value [4] was >3 and the “Ratio CC50/IC50” value [5] was >3.
With Nc1ccn([C@@H]2CS[C@H](CO)O2)c(=O)n1 [LAMIVUDINE] the IC50 (Hepatitis B virus [2]) was 28800 µM, the IC50 (Hepatitis B virus [3]) was 30400 µM and the “Ratio CC50/IC50” value [4] was 1.1. The “Ratio CC50/IC50” value [5] was 1.
For CC(CC(=O)O)(CC(=O)O)OC[C@H]1O[C@@H](OC/C=C/c2ccccc2)[C@H](O)[C@@H](O)[C@@H]1O [LONGUMOSIDE B], the CC50 [1] was > 3750 µM, the IC50 (Hepatitis B virus [2]) was > 3750 µM and the IC50 (Hepatitis B virus [3]) was > 3750 µM.
O=C(/C=C/C=C/c1ccc2c(c1)OCO2)N1CCCCC1 [PIPERINE] gave a CC50 [1] of 2350 µM, an IC50 (Hepatitis B virus [2]) of 150 µM and an IC50 (Hepatitis B virus [3]) of 140 µM. The “Ratio CC50/IC50” value [4] was 15.7 and the “Ratio CC50/IC50” value [5] was 16.8.
In the case of CC(C)CNC(=O)/C=C/C=C/c1ccc2c(c1)OCO2 [PIPERLONGUMININE], the CC50 [1] is reported as 320 µM, the IC50 (Hepatitis B virus [2]) is reported as > 4510 µM and the IC50 (Hepatitis B virus [3]) is reported as > 4510 µM.
